Reference: ChEMBL document CHEMBL1131151, “Novel cyclic compounds as potent phosphodiesterase 4 inhibitors” (J Med Chem, 1998)

System: Canis familiaris
Experiment: Emetic effect in dogs at 0.01 mg/kg intravenous dose, 1 of 2 animals affected
Format: functional, Canis lupus familiaris
Conditions: not given
How it was run: (§1)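 Male and female beagles, 1–2 years old, 8–10 kg, food withheld the morning of testing. Compound in 100% DMSO given as a slow iv bolus into the cephalic vein over 30 s at 0.03 mL/kg. Dogs observed for up to 2 h or until emesis occurred. Usually 4 dogs (2 male, 2 female) per test.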

SMILES | Ratio
COc1ccc(C2CNC(=O)C2)cc1OC1CCCC1 (stereo unspecified) [ROLIPRAM] | 1

Target: T1, Phosphodiesterase 4 (Homo sapiens, UniProt P27815+Q08499+Q07343+Q08493)
Experiment: Binding affinity at Phosphodiesterase 4 by measuring displacement of (+/-)-[3H]- Rolipram to guinea pig brain membranes.
Format: tissue-based, Cavia porcellus
Conditions: target entry is the homologue from another species
How it was run: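 Guinea pig brain membranes (amount equal to 500 μg brain tissue per sample) incubated with 2 nM (±)-[3H]rolipram (24.7 Ci/mmol).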

SMILES | Ki
COc1ccc(C2(Cc3ccncc3)C(=O)c3ccc(OCC(=O)O)cc3C2=O)cc1OC1CCCC1 (stereo unspecified) | 20 nM
CCOc1ccc2c(c1)C(=O)C(Cc1ccncc1)(c1ccc(OC)c(OC3CCCC3)c1)C2=O (stereo unspecified) | 20 nM
COc1ccc(C2(Cc3ccncc3)C(=O)c3ccc(OC(=O)N4CCC(N5CCCCC5)CC4)cc3C2=O)cc1OC1CCCC1 (stereo unspecified) | 20 nM
COc1ccc(C2(Cc3ccncc3)C(=O)c3ccc(OC4CCN(C)CC4)cc3C2=O)cc1OC1CCCC1 (stereo unspecified) | 60 nM
COc1ccc(C2(Cc3ccncc3)C(=O)c3ccc(OCc4ccncc4)cc3C2=O)cc1OC1CCCC1 (stereo unspecified) | 30 nM
COc1ccc(C2(Cc3ccncc3)Cc3ccccc3C2)cc1OC1CCCC1 | 1600 nM
COc1ccc(C2(Cc3c(Cl)cncc3Cl)C(=O)c3ccccc3C2=O)cc1OC1CCCC1 | 1700 nM

More lines, now with the values ahead:

Ki | SMILES
20 nM | COc1ccc(C2(Cc3ccncc3)C(=O)c3ccc(OCc4ccccc4)cc3C2=O)cc1OC1CCCC1 (single isomer, unassigned; (+)) [listing 1 of 2 here]
260 nM | COc1ccc(C2(Cc3ccc(O)cc3)C(=O)c3ccccc3C2=O)cc1OC1CCCC1
20 nM | COc1ccc(C2(Cc3ccncc3)C(=O)c3ccc(OCc4ccccc4)cc3C2=O)cc1OC1CCCC1 (stereo in doubt; (+)-18)
20 nM | COc1ccc(C2(Cc3cc[n+]([O-])cc3)C(=O)c3ccccc3C2=O)cc1OC1CCCC1
20 nM | COc1ccc(C2(Cc3ccncc3)C(=O)c3ccc(OCc4ccccc4)cc3C2=O)cc1OC1CCCC1 (stereo in doubt; (+)-17)
10 nM | COc1ccc(C2(Cc3ccncc3)C(=O)c3ccccc3C2=O)cc1OC1CCCC1
> 10000 nM | COc1ccc(C2C(=O)c3ccccc3C2=O)cc1OC1CCCC1
> 10000 nM | COc1ccc(C2(Cc3ccncc3)C(O)c3ccccc3C2O)cc1OC1CCCC1 (stereo unspecified)
45 nM | COc1ccc(C2(Cc3ccncc3)C(=O)c3ccc(O)cc3C2=O)cc1OC1CCCC1 (stereo unspecified)
60 nM | COc1ccc(C2(Cc3ccncc3)Cc3cc(OCc4ccccc4)ccc3C2=O)cc1OC1CCCC1 (stereo unspecified)
2300 nM | COc1ccc(C2(Cc3ccccc3)C(=O)c3ccccc3C2=O)cc1OC1CCCC1

System: not listed separately
Experiment: (§2) Inhibition of tumor necrosis factor alpha (TNF-alpha) release in murine endotoxemia model after peroral administration
Conditions: not given
How it was run: (§3)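 Male Balb/c mice, 20–25 g, dosed orally in 0.25% methylcellulose/0.2% Tween-20 in water 4 h before ip challenge with E. coli 055:B5 LPS at 30 μg/mouse. Serum TNF-α measured by ELISA. ED50 taken from dose–response curves, n = 6 mice/group.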

SMILES | ED50
COc1ccc(C2CNC(=O)C2)cc1OC1CCCC1 (stereo unspecified) [ROLIPRAM] | 8 mg/kg

Target: T1, Phosphodiesterase 4
Experiment: Concentration to inhibit 50% of Phosphodiesterase 4 (PDE-4) from guinea pig macrophages
Format: protein assay, Cavia porcellus
Conditions: target entry is the homologue from another species
How it was run: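 Enzyme source: homogenate of guinea pig peritoneal macrophages, Percoll-purified and adherence-selected, from Dunkin Hartley animals pretreated with horse serum. Two-step radioisotopic hydrolysis assay with 1 μM cAMP substrate in 20 mM Tris-HCl pH 8.0, 10 mM MgCl2, 4 mM 2-mercaptoethanol, 0.2 mM EGTA, 0.05 mg/mL BSA.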

SMILES | IC50
COc1ccc(C2(Cc3ccncc3)C(=O)c3ccc(OCC(=O)O)cc3C2=O)cc1OC1CCCC1 (stereo unspecified) | 50 nM
CCOc1ccc2c(c1)C(=O)C(Cc1ccncc1)(c1ccc(OC)c(OC3CCCC3)c1)C2=O (stereo unspecified) | 12 nM
COc1ccc(C2(Cc3ccncc3)C(=O)c3ccc(OC(=O)N4CCC(N5CCCCC5)CC4)cc3C2=O)cc1OC1CCCC1 (stereo unspecified) | 30 nM
COc1ccc(C2(Cc3ccncc3)C(=O)c3ccc(OC4CCN(C)CC4)cc3C2=O)cc1OC1CCCC1 (stereo unspecified) | 30 nM
COc1ccc(C2(Cc3ccncc3)C(=O)c3ccc(OCc4ccncc4)cc3C2=O)cc1OC1CCCC1 (stereo unspecified) | 14 nM
COc1ccc(C2(Cc3ccncc3)Cc3ccccc3C2)cc1OC1CCCC1 | 750 nM
COc1ccc(C2(Cc3c(Cl)cncc3Cl)C(=O)c3ccccc3C2=O)cc1OC1CCCC1 | 3000 nM

Now from value to molecule:

IC50 | SMILES
4 nM | COc1ccc(C2(Cc3ccncc3)C(=O)c3ccc(OCc4ccccc4)cc3C2=O)cc1OC1CCCC1 (single isomer, unassigned; (+)) [listing 1 of 2 here]
70 nM | COc1ccc(C2(Cc3ccc(O)cc3)C(=O)c3ccccc3C2=O)cc1OC1CCCC1
30 nM | COc1ccc(C2(Cc3ccncc3)C(=O)c3ccc(OCc4ccccc4)cc3C2=O)cc1OC1CCCC1 (stereo in doubt; (+)-18)
50 nM | COc1ccc(C2(Cc3cc[n+]([O-])cc3)C(=O)c3ccccc3C2=O)cc1OC1CCCC1
6 nM | COc1ccc(C2(Cc3ccncc3)C(=O)c3ccc(OCc4ccccc4)cc3C2=O)cc1OC1CCCC1 (stereo in doubt; (+)-17)
30 nM | COc1ccc(C2(Cc3ccncc3)C(=O)c3ccccc3C2=O)cc1OC1CCCC1
> 10000 nM | COc1ccc(C2C(=O)c3ccccc3C2=O)cc1OC1CCCC1
> 10000 nM | COc1ccc(C2(Cc3ccncc3)C(O)c3ccccc3C2O)cc1OC1CCCC1 (stereo unspecified)
100 nM | COc1ccc(C2(Cc3ccncc3)C(=O)c3ccc(O)cc3C2=O)cc1OC1CCCC1 (stereo unspecified)
20 nM | COc1ccc(C2(Cc3ccncc3)Cc3cc(OCc4ccccc4)ccc3C2=O)cc1OC1CCCC1 (stereo unspecified)
500 nM | COc1ccc(C2(Cc3ccccc3)C(=O)c3ccccc3C2=O)cc1OC1CCCC1

System: Canis familiaris
Experiment: Emetic effect in dogs at 0.03 mg/kg intravenous dose, 2 of 2 animals affected
Format: functional, Canis lupus familiaris
Conditions: not given
How it was run: as §1

SMILES | Ratio
COc1ccc(C2CNC(=O)C2)cc1OC1CCCC1 (stereo unspecified) [ROLIPRAM] | 2

System: Canis familiaris
Experiment: Emetic effect in dogs at 0.7 mg/kg intravenous dose, 0 of 4 animals affected
Format: functional, Canis lupus familiaris
Conditions: not given
How it was run: as §1

SMILES | Ratio
COc1ccc(C2(Cc3ccncc3)C(=O)c3ccc(OCc4ccccc4)cc3C2=O)cc1OC1CCCC1 (single isomer, unassigned; (+)) [listing 1 of 2 here] | 0

System: not listed separately
Experiment: Inhibition of tumor necrosis factor alpha (TNF-alpha) release in murine endotoxemia model
Conditions: not given
How it was run: as §3

SMILES | ED50
COc1ccc([C@H](Cc2ccncc2)c2ccccc2)cc1OC1CCCC1 [CDP840] | 25 mg/kg

System: PBMC
Experiment: Inhibition of TNF-alpha release from LPS-stimulated human mononuclear cells
Format: functional, cell-based
Conditions: not given

SMILES | IC50
COc1ccc(C2(Cc3ccncc3)C(=O)c3ccc(OCc4ccccc4)cc3C2=O)cc1OC1CCCC1 (single isomer, unassigned; (+)) [listing 1 of 2 here] | 200 nM
COc1ccc(C2(Cc3ccncc3)C(=O)c3ccccc3C2=O)cc1OC1CCCC1 | 200 nM
COc1ccc(C2CNC(=O)C2)cc1OC1CCCC1 (stereo unspecified) [ROLIPRAM] | 500 nM

System: Canis familiaris
Experiment: Emetic effect in dogs at 0.2 mg/kg intravenous dose, 2 of 2 animals affected
Format: functional, Canis lupus familiaris
Conditions: not given
How it was run: as §1

SMILES | Ratio
COc1ccc(C2CNC(=O)C2)cc1OC1CCCC1 (stereo unspecified) [ROLIPRAM] | 2

System: not listed separately
Experiment: Inhibition of tumor necrosis factor alpha (TNF-alpha) release in murine endotoxemia model after peroral administration at 30 mg/kg.
Format: organism-based
Set-up: dose 30 mg/kg
Conditions: not given

SMILES | inhibition
COc1ccc(C2(Cc3ccncc3)C(=O)c3ccc(OCc4ccccc4)cc3C2=O)cc1OC1CCCC1 (single isomer, unassigned; (+)) [listing 2 of 2 here] | 40%
COc1ccc(C2(Cc3ccncc3)C(=O)c3ccccc3C2=O)cc1OC1CCCC1 | 0%

System: not listed separately
Experiment: as §2
Conditions: not given
How it was run: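 Male Balb/c mice, 20–25 g, were dosed orally in 0.25% methylcellulose/0.2% Tween-20 in water 4 h before an ip challenge with E. coli 055:B5 LPS at 30 μg/mouse. ED50 was taken from dose–response curves, n = 6 animals/group.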

SMILES | ED50
COc1ccc(C2(Cc3ccncc3)C(=O)c3ccc(OC(=O)N4CCC(N5CCCCC5)CC4)cc3C2=O)cc1OC1CCCC1 (stereo unspecified) | 15 mg/kg

System: Canis familiaris
Experiment: Emetic effect in dogs at 3 mg/kg intravenous dose, 0 of 4 animals affected
Format: functional, Canis lupus familiaris
Conditions: not given

SMILES | Ratio
COc1ccc(C2(Cc3ccncc3)C(=O)c3ccc(OCc4ccccc4)cc3C2=O)cc1OC1CCCC1 (single isomer, unassigned; (+)) [listing 1 of 2 here] | 0
COc1ccc(C2(Cc3ccncc3)C(=O)c3ccc(OC(=O)N4CCC(N5CCCCC5)CC4)cc3C2=O)cc1OC1CCCC1 (stereo unspecified) | 0

System: Canis familiaris
Experiment: Emetic effect in dogs at 1 mg/kg intravenous dose, 0 of 4 animals affected
Format: functional, Canis lupus familiaris
Conditions: not given
How it was run: as §1

SMILES | Ratio
COc1ccc([C@H](Cc2ccncc2)c2ccccc2)cc1OC1CCCC1 [CDP840] | 0
